Assay [1] deals with T1, Serine/threonine-protein kinase Chk1 (Homo sapiens, UniProt O14757).
T1 sequence (O14757 whole entry): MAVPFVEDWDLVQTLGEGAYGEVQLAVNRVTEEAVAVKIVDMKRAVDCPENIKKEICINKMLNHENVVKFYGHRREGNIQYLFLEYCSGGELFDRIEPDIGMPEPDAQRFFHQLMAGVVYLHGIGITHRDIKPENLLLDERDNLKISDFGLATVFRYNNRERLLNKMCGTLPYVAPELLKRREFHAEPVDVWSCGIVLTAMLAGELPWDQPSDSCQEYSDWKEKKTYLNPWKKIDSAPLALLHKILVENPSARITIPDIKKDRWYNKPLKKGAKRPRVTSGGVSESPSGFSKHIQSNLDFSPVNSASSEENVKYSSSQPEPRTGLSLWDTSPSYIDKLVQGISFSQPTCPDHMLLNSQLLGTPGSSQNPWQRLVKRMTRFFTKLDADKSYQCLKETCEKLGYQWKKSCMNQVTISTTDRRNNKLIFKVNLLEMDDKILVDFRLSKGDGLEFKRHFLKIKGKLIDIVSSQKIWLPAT
Put plainly: Inhibition of Chk1 (unknown origin) by luminescent ADP-Glo assay. (In ADP-Glo the light output rises with the ADP produced.)

Assay [2] has as its target CDK2/Cyclin A2 (Homo sapiens, UniProt P24941). Description: Inhibition of CDK2/cyclin A (unknown origin) by HTRF kinase assay. The class given is protein-complex assay. Summed up: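 CDK2/cyclin A was purchased enzyme, tested with an HTRF kinase assay kit. Compounds were first screened at 1 µg/mL final, and those giving more than 40% inhibition were taken forward to IC50.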
A general note: TR-FRET usually uses a lanthanide donor and a delayed reading to cut background.

The target in assay [3] is T2, Aurora kinase A (Homo sapiens, UniProt O14965).
T2 sequence (O14965 whole entry): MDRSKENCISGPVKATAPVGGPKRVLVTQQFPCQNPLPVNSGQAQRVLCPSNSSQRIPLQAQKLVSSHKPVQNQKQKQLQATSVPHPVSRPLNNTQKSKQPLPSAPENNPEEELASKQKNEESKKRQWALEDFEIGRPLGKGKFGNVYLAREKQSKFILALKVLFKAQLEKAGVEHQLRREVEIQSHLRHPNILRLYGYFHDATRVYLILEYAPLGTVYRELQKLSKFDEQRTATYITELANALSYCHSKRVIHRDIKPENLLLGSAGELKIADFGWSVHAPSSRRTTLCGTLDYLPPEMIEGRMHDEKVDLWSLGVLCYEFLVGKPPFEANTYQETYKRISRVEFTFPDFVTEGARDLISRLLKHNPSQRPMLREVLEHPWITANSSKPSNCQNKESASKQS
Description: Inhibition of Aurora A (unknown origin) expressed in Escherichia coli by ZLYTETM assay. Summed up: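 Z'-LYTE kinase assay. Aurora A was recombinant protein expressed in E. coli. Compounds were first tested at 1 µg/mL final. Those giving more than 40% inhibition were taken further, with IC50 reported.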

Assay [4] has as its target Protein kinase C (PKC). Description: Inhibition of PKC (unknown origin) by Z'-LYTETM kinase assay. Also noted: species or system Homo sapiens.
Assay [5] is filed under the species Homo sapiens. Put plainly: Selectivity index, ratio of IC50 for CDK2/cyclinA (unknown origin) to IC50 for Chk1 (unknown origin).
The species entered for assay [6] is Homo sapiens. Description: Selectivity index, ratio of IC50 for Aurora A (unknown origin) to IC50 for Chk1 (unknown origin).
The species entered for assay [7] is Homo sapiens. Description: Selectivity index, ratio of IC50 for PKC (unknown origin) to IC50 for Chk1 (unknown origin).
Assay [8] relates to RPMI8266. Put plainly: Cytotoxicity against human […] cells at 100 nM after 72 hrs by MTS assay. It counts as functional, cell-based. An outline of the steps: (§1)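 RPMI 8226 myeloma cells were seeded at 5 × 10³ cells per well in 100 µL. They were treated with Chk1 inhibitor at 100 nM, with melphalan (1, 3 and 10 µM), or with both, for 72 h. MTS was then added at 0.5 mg/mL final for 2–4 h to read growth.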
On the technique in general: Formazan colour is commonly taken as a measure of viable cells.

Assay [9] concerns RPMI8266. Put plainly: Potentiation of melphalan-induced cytotoxicity against human […] cells at 100 nM after 72 hrs by MTS assay. It counts as functional, cell-based. Summed up: as §1

Each structure is given as a SMILES string. pIC50: −log10 of the molar value. Calls of active or inactive are those of the source. The calls are words filed in the database; no cut-off is given here.

The term pIC50 denotes the negative decadic logarithm of the IC50, by convention in mol/L. A low value points to a high IC50. Take `Cc1cc2c(NC3CCCNC3)c(-c3nc4ccccc4[nH]3)c(=O)[nH]c2s1` (stereo not given): the pIC50 in assay [1] was 8.01.

One may read the IC50 as the concentration that inhibits the measured activity by half. Low values mean inhibition by little substance, high ones a need for much substance. With `O=c1[nH]c2sccc2c(N[C@H]2CCCNC2)c1-c1nc2ccccc2[nH]1`, the pIC50 was 8.28 in assay [1], 6.07 in assay [2] and 6.31 in assay [3]. In addition, the IC50 in assay [4] is reported as 522.51 nM. The Ratio IC50 in assay [5], in [6] and in [7] was above 20 throughout.

Take `O=c1[nH]c2sc(Cl)cc2c(NC2CN3CCC2CC3)c1-c1nc2ccccc2[nH]1` (stereo not given): the result in assay [8] was inactive. In addition, the pIC50 in [1] is 8.21; in assay [2], 5.50; in assay [3] it was below 5.00. Besides, in assay [9], the result was Active. Besides, the IC50 in assay [4] is 2018.88 nM. Moreover, the Ratio IC50 in assay [5] was 100; in [6] it was above 20; in [7] it was 100.

The molecule `O=c1[nH]c2sc(Br)cc2c(NC2CCNC2)c1-c1nc2ccccc2[nH]1` (stereo not given) had a negative-log IC50 (pIC50) in assay [1] of 7.81.

In [1], `CNCCNc1c(-c2nc3ccccc3[nH]2)c(=O)[nH]c2sccc12` showed a negative-log IC50 (pIC50) below 5.00.

For `O=c1[nH]c2sccc2c(N2CCCCC2)c1-c1nc2ccccc2[nH]1`, the pIC50 in [1] was below 5.00.

Consider `O=c1[nH]c2sccc2c(NC2CCCNC2)c1-c1nc2ccccc2[nH]1` (stereo not given), for which the pIC50 was 7.81 in [1], 6.07 in assay [2] and 6.10 in assay [3]. The molecule further registered an IC50 in assay [4] of 695.85 nM. Besides, the Ratio IC50 in assay [5], in assay [6] and in [7] was above 20 in each case.

The molecule `CN(C)CCNc1c(-c2nc3ccccc3[nH]2)c(=O)[nH]c2sccc12` had a pIC50 in [1] of 6.75.

For `O=c1[nH]c2sccc2c(NC2CCNCC2)c1-c1nc2ccccc2[nH]1`, the pIC50 in [1] is 8.00.

For the molecule `COc1ccc2[nH]c(-c3c(NC4CN5CCC4CC5)c4cc(Cl)sc4[nH]c3=O)nc2c1` (stereo not given), the pIC50 in assay [1] was 8.27; in assay [2] it was 5.37; in assay [3] it was 5.85. This molecule also returned an IC50 in assay [4] of 8186.03 nM. Further, the figures for the Ratio IC50 in [5], in [6] and in assay [7] were 100, above 20 and 100, respectively.

Regarding `Cc1cc2c(NC3CCNC3)c(-c3nc4ccccc4[nH]3)c(=O)[nH]c2s1` (stereo not given), in assay [1], the pIC50 was 7.63.

With `O=c1[nH]c2sccc2c(NC2CN3CCC2CC3)c1-c1nc2ccccc2[nH]1` (stereo not given), the pIC50 in assay [1] is 7.85; in [2] it was 5.79; in assay [3], below 5.00. Also, the IC50 in [4] is given as 1001.81 nM. Besides, the Ratio IC50 in [5] is 100; in assay [6], above 20; in [7], 100.

Take `COc1ccc2[nH]c(-c3c(N[C@H]4CCCNC4)c4cc(Cl)sc4[nH]c3=O)nc2c1`: in assay [8], the outcome was inactive. Besides, the pIC50 in [1] was 8.63; in [2], 6.41; in assay [3] it was 6.48. The outcome in assay [9] was Active. The same molecule displayed an IC50 in assay [4] of 204.48 nM. The Ratio IC50 in [5], in [6] and in assay [7] was above 20 in each case.

Turning to `O=c1[nH]c2sc(Br)cc2c(NC2CCCNC2)c1-c1nc2ccccc2[nH]1` (stereo not given), the pIC50 in assay [1] is 8.32; in assay [2] it was 6.61; in [3], 5.80. Moreover, the IC50 in assay [4] was 392.71 nM. Moreover, the Ratio IC50 in [5], in assay [6] and in [7] was above 20 each time.

In the case of `O=c1[nH]c2sc(Cl)cc2c(NC2CCCNC2)c1-c1nc2ccccc2[nH]1` (stereo not given), the result in [8] was inactive. In addition, the pIC50 in [1] was 8.39; in [2] it was 6.48; in assay [3] it was 5.98. For the same molecule, the result in [9] was Active. Also, the IC50 in [4] is listed as 168.89 nM. For the same molecule, the Ratio IC50 in [5], in [6] and in assay [7] was above 20 throughout.

In the case of `O=c1[nH]c2ccsc2c(NC2CCCNC2)c1-c1nc2ccccc2[nH]1` (stereo not given), the pIC50 in [1] was 8.12; in [2], 6.59; in assay [3], 6.69. In addition, the IC50 in assay [4] was 814.06 nM. Besides, the Ratio IC50 in assay [5], in [6] and in assay [7] was above 20 in each case.

On to `O=c1[nH]c2sccc2c(NCCN2CCOCC2)c1-c1nc2ccccc2[nH]1`, for which, in [1], the pIC50 was below 5.00.

As to `O=c1[nH]c2sc(Cl)cc2c(N[C@H]2CCCNC2)c1-c1nc2ccccc2[nH]1`, the pIC50 in assay [1] is 8.45.

With `NC(=O)Nc1cc(-c2cccc(F)c2)sc1C(=O)N[C@H]1CCCNC1`, in assay [8], the result was inactive. Also, the result in assay [9] was Active.

Take `O=c1[nH]c2sccc2c(NCC2CCNCC2)c1-c1nc2ccccc2[nH]1`: the pIC50 in [1] is 6.94.

Consider `COC(=O)CCNc1c(-c2nc3ccccc3[nH]2)c(=O)[nH]c2sccc12`, for which the pIC50 in [1] is below 5.00.

In turn, `O=c1[nH]c2sccc2c(NC2CCCCC2)c1-c1nc2ccccc2[nH]1` showed a negative logarithm of the IC50 (pIC50) in assay [1] below 5.00.

Consider `O=c1[nH]c2sccc2c(N2CCOCC2)c1-c1nc2ccccc2[nH]1`, for which the pIC50 in [1] was below 5.00.

`O=c1[nH]c2sccc2c(NCCO)c1-c1nc2ccccc2[nH]1` gave a pIC50 in [1] below 5.00.

For `O=c1[nH]c2sccc2c(N2CCC(CO)CC2)c1-c1nc2ccccc2[nH]1`, the pIC50 in assay [1] was below 5.00.

As to `NCCNc1c(-c2nc3ccccc3[nH]2)c(=O)[nH]c2sccc12`, in [1], the pIC50 is below 5.00.

For the molecule `O=c1[nH]c2sc(Cl)cc2c(NC2CCNC2)c1-c1nc2ccccc2[nH]1` (stereo not given), the pIC50 in assay [1] was 7.39.

In assay [1], `O=c1[nH]c2sccc2c(NC2CCNC2)c1-c1nc2ccccc2[nH]1` (stereo not given) had a pIC50 of 7.32.

For `O=c1[nH]c2ccsc2c(NC2CCNC2)c1-c1nc2ccccc2[nH]1` (stereo not given), in [1], the pIC50 is 7.61.

The values above are taken from ChEMBL document CHEMBL3352128, “Design, synthesis and biological evaluation of thienopyridinones as Chk1 inhibitors” (Bioorg Med Chem, 2014).
